Experimental data taken from publication PMC12166265 (Clinical Pharmacology and Therapeutics, 2025).
Read-outs that look alike come from different tables or passages of the source. Values belong to the compound of their own block, whether it stands above or below them.

How the values were obtained:
BCRP [1] = biological target: T1, BCRP (Homo sapiens, UniProt Q9UNQ0); format: cell-based
T1 sequence (Q9UNQ0 1-655): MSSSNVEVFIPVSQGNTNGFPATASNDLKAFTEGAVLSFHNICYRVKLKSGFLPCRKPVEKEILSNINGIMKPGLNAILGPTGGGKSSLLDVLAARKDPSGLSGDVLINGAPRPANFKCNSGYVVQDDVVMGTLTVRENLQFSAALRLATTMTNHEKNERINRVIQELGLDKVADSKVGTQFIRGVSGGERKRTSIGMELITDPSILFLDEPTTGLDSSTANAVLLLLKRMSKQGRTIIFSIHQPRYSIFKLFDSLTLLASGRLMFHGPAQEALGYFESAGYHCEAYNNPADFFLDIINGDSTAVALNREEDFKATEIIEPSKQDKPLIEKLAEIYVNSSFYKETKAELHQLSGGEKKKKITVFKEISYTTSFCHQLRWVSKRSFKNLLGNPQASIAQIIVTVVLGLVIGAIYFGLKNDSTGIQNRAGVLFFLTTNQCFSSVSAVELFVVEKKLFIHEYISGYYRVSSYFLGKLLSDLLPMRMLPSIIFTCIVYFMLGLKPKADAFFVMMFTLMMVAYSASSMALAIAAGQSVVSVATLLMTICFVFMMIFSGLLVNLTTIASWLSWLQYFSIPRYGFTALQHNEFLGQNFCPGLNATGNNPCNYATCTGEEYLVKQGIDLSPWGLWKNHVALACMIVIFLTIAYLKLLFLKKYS
In short: (§1)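 Transporter-overexpressing HEK293 cells were cultured in DMEM with 10% FBS, 1% penicillin/streptomycin and selection antibiotics at 37°C, 5% CO₂. Test compounds were screened at 10 μM and 30 μM, and uptake was quantified as normalised peak areas. For OATP1B1/1B3, uptake was compared with empty-vector cells, and for OATP1B1 also with cells treated with the inhibitor cyclosporine A.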

OATP1B1 = biological target: T2, OATP1B1 (Homo sapiens, UniProt Q9Y6L6); format: cell-based; conditions: HEK293 OATP1B1 cells
T2 sequence (Q9Y6L6 1-691): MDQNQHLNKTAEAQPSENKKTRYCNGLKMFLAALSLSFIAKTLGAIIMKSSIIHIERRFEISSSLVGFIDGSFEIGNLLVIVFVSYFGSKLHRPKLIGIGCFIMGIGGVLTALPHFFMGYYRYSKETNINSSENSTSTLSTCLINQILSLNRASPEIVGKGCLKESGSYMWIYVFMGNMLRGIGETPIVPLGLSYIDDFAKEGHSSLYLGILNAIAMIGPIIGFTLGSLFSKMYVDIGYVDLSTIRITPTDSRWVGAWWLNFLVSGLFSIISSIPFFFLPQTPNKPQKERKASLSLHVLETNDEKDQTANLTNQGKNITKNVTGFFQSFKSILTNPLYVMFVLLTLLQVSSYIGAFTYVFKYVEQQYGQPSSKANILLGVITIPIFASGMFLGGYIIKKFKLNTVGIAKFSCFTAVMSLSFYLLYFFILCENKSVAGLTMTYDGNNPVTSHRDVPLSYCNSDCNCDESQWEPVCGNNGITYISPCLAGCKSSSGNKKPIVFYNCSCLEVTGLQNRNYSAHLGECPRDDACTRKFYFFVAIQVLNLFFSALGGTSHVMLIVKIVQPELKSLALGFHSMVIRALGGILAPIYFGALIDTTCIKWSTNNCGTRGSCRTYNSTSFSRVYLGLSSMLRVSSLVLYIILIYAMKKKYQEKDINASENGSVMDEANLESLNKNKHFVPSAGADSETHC
In short: as §1

OATP1B3 = biological target: T3, OATP1B3 (Homo sapiens, UniProt Q9NPD5); experiment: Substrate screening in HEK293 cells expressing OATP1B3; format: cell-based
T3 sequence (Q9NPD5 1-702): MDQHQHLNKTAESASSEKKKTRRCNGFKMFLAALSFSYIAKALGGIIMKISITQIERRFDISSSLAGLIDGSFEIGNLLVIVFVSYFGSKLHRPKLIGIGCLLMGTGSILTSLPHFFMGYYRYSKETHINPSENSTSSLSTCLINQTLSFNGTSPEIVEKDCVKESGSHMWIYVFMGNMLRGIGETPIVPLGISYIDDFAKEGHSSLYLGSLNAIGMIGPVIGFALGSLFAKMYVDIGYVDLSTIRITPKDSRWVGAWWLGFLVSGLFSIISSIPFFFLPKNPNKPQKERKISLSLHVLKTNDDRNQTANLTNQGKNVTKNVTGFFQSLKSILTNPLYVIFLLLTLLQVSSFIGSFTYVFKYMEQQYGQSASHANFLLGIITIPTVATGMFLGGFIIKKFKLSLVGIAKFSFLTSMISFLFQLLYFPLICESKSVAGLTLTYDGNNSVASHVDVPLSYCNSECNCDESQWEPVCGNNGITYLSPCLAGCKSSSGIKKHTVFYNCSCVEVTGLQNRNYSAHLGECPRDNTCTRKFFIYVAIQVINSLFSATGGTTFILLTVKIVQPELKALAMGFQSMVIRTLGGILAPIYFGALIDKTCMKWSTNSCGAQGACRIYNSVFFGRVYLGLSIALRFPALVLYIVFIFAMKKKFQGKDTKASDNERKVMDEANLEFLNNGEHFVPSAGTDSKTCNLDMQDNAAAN
In short: as §1

ABCG2 p.Q141K variant = format: in vivo, human; conditions: two p.Q141K (CA) vs nine REF (CC) individuals; T = 0 h
In short: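 Open-label fixed-sequence crossover in 11 healthy non-smoking adults aged 18–64. Single oral rosuvastatin 10 mg given after an overnight fast, with fasting continued 4 h. Heparinised venous plasma was stored at −70°C and analysed by LC–MS. ABCG2 c.421C>A was genotyped blind by PCR and Sanger sequencing. Nine CC and two CA subjects were compared at T = 0 h and by noncompartmental PK, using log-transformed geometric means and unpaired t-tests.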

P-gp = P-gp (Homo sapiens, UniProt P08183); experiment: Inhibitor screening of [3H]digoxin accumulation in HEK293 cells expressing P-gp; format: cell-based
In short: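 HEK293 lines overexpressing the named transporter were grown in DMEM with 10% FBS, 1% penicillin/streptomycin and line-specific selection antibiotics, at 37°C, humidified, 5% CO₂. Cell-based uptake assays measured inhibition of transporter activity.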

[2] = format: in vivo, human; conditions: for Effect of eltrombopag administration on plasma concentrations (in words): eltrombopag 75 mg daily for 5 days
BCRP [3] = conditions: 14 healthy males, BMS-986371; cited from earlier work
[4] = both, human, plasma, oral, 10 mg
[5] = both, human, plasma, oral, 10 mg, AUC0−4, rosuvastatin alone arm, geometric mean (90% CI)
[6] = both, human, plasma, oral, AUC0−4, rosuvastatin + eltrombopag arm, geometric mean (90% CI)

Chain of P-gp (P08183 whole entry): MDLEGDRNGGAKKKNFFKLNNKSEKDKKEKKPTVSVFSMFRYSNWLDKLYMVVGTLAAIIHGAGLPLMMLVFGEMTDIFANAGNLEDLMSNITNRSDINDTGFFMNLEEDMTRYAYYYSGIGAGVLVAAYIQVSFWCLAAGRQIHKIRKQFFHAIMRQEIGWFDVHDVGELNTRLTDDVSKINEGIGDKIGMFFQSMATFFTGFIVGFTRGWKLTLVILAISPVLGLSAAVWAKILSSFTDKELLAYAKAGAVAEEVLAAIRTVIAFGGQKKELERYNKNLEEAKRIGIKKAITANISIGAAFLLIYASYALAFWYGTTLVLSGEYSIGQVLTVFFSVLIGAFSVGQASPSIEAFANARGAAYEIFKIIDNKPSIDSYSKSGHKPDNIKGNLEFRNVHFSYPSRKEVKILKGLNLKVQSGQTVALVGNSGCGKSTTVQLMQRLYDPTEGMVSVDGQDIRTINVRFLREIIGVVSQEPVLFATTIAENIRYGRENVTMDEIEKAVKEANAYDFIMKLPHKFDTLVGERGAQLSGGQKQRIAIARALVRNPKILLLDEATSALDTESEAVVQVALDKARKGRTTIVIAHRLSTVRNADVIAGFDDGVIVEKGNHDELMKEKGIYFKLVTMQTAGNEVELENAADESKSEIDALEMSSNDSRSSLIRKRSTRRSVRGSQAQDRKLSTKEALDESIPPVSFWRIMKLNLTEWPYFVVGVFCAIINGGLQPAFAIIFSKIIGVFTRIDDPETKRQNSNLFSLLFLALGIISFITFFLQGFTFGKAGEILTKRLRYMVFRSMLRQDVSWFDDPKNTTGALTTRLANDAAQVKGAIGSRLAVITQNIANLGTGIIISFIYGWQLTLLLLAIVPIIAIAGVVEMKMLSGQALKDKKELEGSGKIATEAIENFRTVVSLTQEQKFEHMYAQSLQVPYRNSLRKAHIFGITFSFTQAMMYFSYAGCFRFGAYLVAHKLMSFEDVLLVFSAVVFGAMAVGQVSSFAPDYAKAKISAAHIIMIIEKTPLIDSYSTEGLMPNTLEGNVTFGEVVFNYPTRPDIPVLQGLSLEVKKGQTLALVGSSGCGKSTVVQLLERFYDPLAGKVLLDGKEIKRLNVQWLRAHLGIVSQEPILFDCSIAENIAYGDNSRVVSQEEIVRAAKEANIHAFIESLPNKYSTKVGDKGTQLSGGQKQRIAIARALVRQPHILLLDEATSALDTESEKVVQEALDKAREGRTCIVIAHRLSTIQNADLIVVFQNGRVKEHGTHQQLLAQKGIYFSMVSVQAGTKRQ

Uptake in BCRP-expressing HEK293 cells compared to same cell line with Ko143 (BCRP [1]; 10 μM and 30 μM, 30 min): significantly reduced
BCRP substrate classification (BCRP [1]; HEK293 BCRP cells): BCRP substrates
OATP1B1 substrate classification (OATP1B1): not substrates
OATP1B3 substrate classification (OATP1B3): not substrates
Baseline concentrations, heterozygous p.Q141K vs homozygous reference allele (ABCG2 p.Q141K variant): significantly higher
Effect on intracellular accumulation of P-gp substrate [3H]digoxin (P-gp): did not affect
AUC0−24, geometric mean ratio (90% CI) of rosuvastatin + eltrombopag arm to rosuvastatin alone arm ([2]; both, human, plasma, oral): 0.95 (0.89–1.02); P = 0.38
C0 at 0 h ([2]; both, human, plasma, oral): 0.57 ng/mL
Cmax ([2]; both, human, plasma, oral): 0.7 ng/mL
C0 at 0 h [2, 4]: 0.64 ng/mL
Cmax [2, 4]: 0.7 ng/mL
AUC(0-t) [2, 5]: 2.13 ng·h/mL
AUC(0-t) [2, 6]: 2.1 ng·h/mL
Effect of eltrombopag administration on plasma concentrations (in words) [2]: did not lead to corresponding increases
AUC0−4, geometric mean ratio (90% CI) of rosuvastatin + eltrombopag arm to rosuvastatin alone arm ([2]; human, in vivo): 0.98 (0.91–1.07); P = 0.78
Cmax, geometric mean ratio (90% CI) of rosuvastatin + eltrombopag arm to rosuvastatin alone arm ([2]; human, in vivo): 1.01 (0.93–1.09); P = 0.96
Food effects, fasted (AUC0−4) vs fed (AUC4−8) ([2]; human, in vivo): No food effects
Compound: O=C(O)c1c(O)c(Cl)cc(Br)c1O [BCDBA, 3‐bromo‐5‐chloro‐2,6‐dihydroxybenzoic acid]

Baseline concentrations, heterozygous p.Q141K vs homozygous reference allele (ABCG2 p.Q141K variant): no association
C0 at 0 h ([2]; both, human, plasma, oral): 2.79 ng/mL
Cmax ([2]; both, human, plasma, oral): 3.61 ng/mL
AUC [2, 4]: 11.7 ng·h/mL
C0 at 0 h [2, 4]: 2.72 ng/mL
Cmax [2, 4]: 4.16 ng/mL
AUC(0-t) [2, 5]: 10.6 ng·h/mL
AUC(0-t) ([2]; both, human, plasma, oral, 10 mg, AUC0−24, rosuvastatin alone arm, geometric mean (90% CI)): 65.9 ng·h/mL
AUC(0-t) ([2]; both, human, plasma, oral, 10 mg, mean riboflavin AUC0−4, fasted state, rosuvastatin alone arm): 10.6 ng·h/mL
AUC(0-t) [2, 6]: 10.2 ng·h/mL
AUC(0-t) ([2]; both, human, plasma, oral, AUC0−24, rosuvastatin + eltrombopag arm, geometric mean (90% CI)): 65.6 ng·h/mL
AUC(0-t) ([2]; both, human, plasma, oral, mean riboflavin AUC0−4, fasted state, in the presence of eltrombopag): 9.7 ng·h/mL
Effect of eltrombopag administration on plasma concentrations (in words) [2]: did not lead to corresponding increases
Compound: Cc1cc2nc3c(=O)[nH]c(=O)nc-3n(C[C@H](O)[C@H](O)[C@H](O)CO)c2cc1C [Riboflavin]
Increase in riboflavin AUC0−4 (BCRP [3]): 1.25 fold
Increase in riboflavin AUC0−24 (BCRP [3]): 1.14 fold
Increase in riboflavin Cmax (BCRP [3]): 1.11 fold
